KCNQ1 pot: potentiators or activators of KCNQ1 channel, primary screen, cell-based, thallium flux, high-throughput; 0.35% of 310,000 active; Potassium voltage-gated channel subfamily KQT member 1 (Homo sapiens), P51787; B-score at 10 µM; AID 2648, 2010; CHO-K1 KCNQ1, thallium flux FluxOR fluorescence; active compounds read high;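 active = fluorescence ratio B-score, a plate-corrected score, at least three library SD, with initial intensity B-score within 5 SD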
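assay system = CHO-K1 cells stably expressing KCNQ1 | medium = assay buffer, equal DMSO in all wells | timing = 37 °C overnight plating, 90-min dark dye load, 20-min compound pretreatment | measured by = kinetic FluxOR thallium fluorescence, 10-s 1-Hz baseline, 110-s post-stimulus read | measure = fluorescence change relative to baseline, converted to B score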
KCNK9 block: KCNK9 potassium channel inhibitors, primary screen, HEK293 cells, thallium flux | B-score at 10 µM | AID 488922, 2010 | Potassium channel subfamily K member 9 (Homo sapiens), Q9NPC2 | 1.2% of 310,000 active | FluxOR thallium flux fluorescence; active compounds read low;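 active = ratio B-score over 3 SD below the library mean, with starting fluorescence within 5 SD of its mean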;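 also: negative B-score means less thallium flux so channel inhibition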
KCNK3 inh: human KCNK3 channel inhibitors, primary screen, CHO cells, FluxOR thallium flux, B-score | FluxOR fluorescence; active compounds read low | B-score at 10 µM | 0.84% of 340,000 active | AID 602410, 2012;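 active = B-score under library mean minus 4 SD, starting fluorescence ratio at most library mean plus 5 SD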;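 also: more negative B-score means stronger inhibition of thallium flux through KCNK3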
Target sequence (O14649 whole entry, looked up): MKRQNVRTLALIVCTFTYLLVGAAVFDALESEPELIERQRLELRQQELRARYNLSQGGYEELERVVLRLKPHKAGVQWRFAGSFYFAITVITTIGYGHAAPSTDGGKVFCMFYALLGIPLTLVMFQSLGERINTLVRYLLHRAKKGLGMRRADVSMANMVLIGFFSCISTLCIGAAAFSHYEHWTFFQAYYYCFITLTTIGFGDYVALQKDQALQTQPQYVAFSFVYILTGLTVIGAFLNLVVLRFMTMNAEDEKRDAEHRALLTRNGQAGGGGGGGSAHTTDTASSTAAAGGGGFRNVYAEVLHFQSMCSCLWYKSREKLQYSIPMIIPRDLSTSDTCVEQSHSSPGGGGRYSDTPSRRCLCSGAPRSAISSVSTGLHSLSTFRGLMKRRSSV
hERG protect: hERG rescue from dofetilide block, primary screen, cell-based, CHO-hERG, FluxOR thallium flux, dofetilide IC70; dofetilide IC70 present; activation (rescue from dofetilide block), less the hit threshold, % at 10 µM; 0.51% of 310,000 active;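 active = activation above the mean of controls blocked by dofetilide plus 5 SD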;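 also: thallium influx through hERG after potassium depolarization seen as dye fluorescence rise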
KCNQ1 inh: inhibitors of human KCNQ1 channel, primary screen, cell-based, thallium flux, high-throughput | Potassium voltage-gated channel subfamily KQT member 1 (Homo sapiens), P51787 | CHO-K1 KCNQ1, FluxOR thallium flux fluorescence; active compounds read high | B-score at 10 µM | 1.3% of 310,000 active | AID 2642, 2010;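 active = compounds whose thallium flux B-score, printed positive for inhibition, exceeds three library SD while starting fluorescence stays within three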;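 also: channel opened by potassium depolarization with thallium stimulus after 20 min compound exposure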
An asterisk follows results filed as active; i = inactive; . = no result shown. Shown are actives, neighbours in structure and some others; about 3.1% of the full set was active somewhere.

SMILES	KCNQ1 pot	KCNK9 block	KCNK3 inh	hERG protect	KCNQ1 inh
c1cc[n+](CCC[n+]2ccccc2)cc1	i	i	i	-6	i
C/C=C(/C(=C/C)c1ccc(O)cc1)c1ccc(O)cc1	i	i	i	-1	i
Oc1c(CN2CCOCC2)cc(-c2ccccc2)cc1CN1CCOCC1	i	i	i	35*	i
O=S(=O)(c1cccc(Br)c1)N1CCN(c2ncnc3scc(-c4ccccc4)c23)CC1	.	.	i	.	.
Cc1ccc(COc2ccc(Br)cc2/C=N/O)cc1	i	i	i	-3	i
COc1cccc(CNC(=O)Cn2c(=O)c3cccn3c3ccccc32)c1	i	i	i	-5	i
Nc1nc(-c2ccccn2)nc(N)c1Cc1ccc(Cl)cc1Cl	9*	i	i	-12	i
COCCNC(=O)CN(C(=O)c1ccc(N2CCCC2)nc1)c1ccccc1	i	i	i	5.1*	i
CCc1ccccc1NC(=O)N1C2CCCC1CC(NC(C)=O)C2 (stereo not drawn)	i	i	i	6.0*	i
CCNC(=O)C/C(C)=N/NC(=O)C(=O)Nc1ccc(CC)cc1	i	i	i	4.7*	i
COc1ccccc1NC(=O)NCCCCc1ccccc1	i	i	i	-4	i
OCc1ccc(O)c2ncccc12	i	i	i	-5	i
O=C(NN1C(=O)C2C3c4ccccc4C(c4ccccc43)[C@@H]2C1=O)c1ccccc1 (stereo partly drawn)	i	i	i	1	i
COc1ccc(CN2CCN(C(=O)c3cccc4ccccc34)CC2)cc1Br	i	-6.9*	i	-6	i
COc1ccccc1NC(=O)c1cccc(NC(=O)c2ccco2)c1	.	.	-9.4*	.	.
Nc1ncnc(Oc2cccc3cccnc23)c1[N+](=O)[O-]	i	i	i	2	i
COc1ccc(C(=O)Nc2ccccc2C(=O)N2CCCCC2C)cc1 (stereo not drawn)	i	i	i	-4	i
COc1cc(/C=C2/C(=O)ON=C2c2ccccc2)ccc1O	i	i	i	-21	i
CCCCN(CCCC)C(=S)N/N=C/c1c(C)[nH]n(-c2ccccc2)c1=O	29*	i	i	-7	i
CCc1ccc(OCC(=O)NNCC(=O)Nc2ccc(OC)cc2)cc1	.	.	i	.	.
CC(=O)Sc1nc(-c2ccccc2)[nH]c1S(=O)(=O)c1ccc(C)cc1	i	i	.	-7	10*
Cn1ncc2c(=O)[nH]cnc21	i	i	i	-10	i
Cc1cc[n+](CC(=O)Nc2cc(C(F)(F)F)ccc2Cl)cc1	i	i	i	4.9*	i
O=C(Nc1cccc(N=Cc2cc(Cl)cc(Br)c2O)c1)c1ccco1	17*	i	i	4	i
CC1CCCCC1NC(=O)CSc1nnc(COc2ccc(Cl)cc2)o1 (stereo not drawn)	i	i	i	-9	i
SMILES	KCNQ1 pot	KCNK9 block	KCNK3 inh	hERG protect	KCNQ1 inh
O=C(NCCCN1CCN(c2ccccc2F)CC1)Nc1ccccc1[N+](=O)[O-]	i	i	i	-8	i
NC(=O)CC(NC(=O)Cc1ccc(Cl)cc1)c1ccc(NC2CC3CCC2C3)c([N+](=O)[O-])c1 (stereo not drawn)	i	i	i	-5	i
COc1ccc(COc2cc(-c3cccc(OC)c3)nc3ccc(NC(=O)c4cccnc4)cc23)cc1	i	i	i	-33	6*
COc1ccccc1C1=NOC(C)(c2nnc(Cc3ccccc3)o2)C1 (stereo not drawn)	i	i	i	-6	i
Cc1ccc(Nc2nc(N)nc(-c3oc4ccccc4c3C)n2)cc1	i	i	i	-18	i
O=C(NC1CCCCC1)N1CCC(n2cnc3ccccc32)CC1	i	i	i	6.2*	i
O=C(NC(=S)Nc1ccc(N2CCCCC2)c(Cl)c1)c1cccs1	65*	i	i	13*	i
COc1ccc(CNC(=O)CN2CCN(c3ccccc3)CC2)cc1	i	i	i	-4	i
CNc1c([N+](=O)[O-])cnn1-c1ccc(F)cc1	i	i	i	-8	i
O=C(CNC(=O)c1ccc(Br)o1)NCc1ccccc1Cl	i	i	i	-8	i
Cc1cc(NC(=O)CSc2nc(C3CC3)nc3sc(C)c(C)c23)no1	9*	i	i	5.9*	i
C[n+]1ccn(CC(=O)c2cccs2)c1	i	i	i	-6	i
Cc1ccccc1OCC(=O)NC(=S)Nc1ccc2c3c(cccc13)CC2	i	i	i	-6	i
O=C(NCCN1CCN(Cc2ccccc2)CC1)Nc1cc(Cl)cc(Cl)c1	i	i	i	-24	6*
CCOc1cc(/C=C2\N=C(SCC)SC2=O)cc([N+](=O)[O-])c1OC(C)=O	i	i	i	-22	8*
CCOC(=O)C1=NN(C(=O)c2ccco2)C2(CC2)C1	i	i	i	-2	i
CC1(C)CC(=O)C2=C(C1)c1c(ccc3ccccc13)NC2c1ccc(OCC(=O)O)cc1 (stereo not drawn)	i	i	i	-10	i
CCCCC(=O)Nc1cccc(-c2cn3ccsc3n2)c1	i	i	i	-7	i
CCCN(CCC)C(=S)NC(=O)c1ccc(Cl)cc1Cl	55*	i	i	25*	i
O=C(NC(=S)Nc1cccc(C(F)(F)F)c1)c1csnn1	63*	i	i	54*	i
O=C(N/N=C\c1c(O)ccc2ccccc12)c1ccc(S(=O)(=O)N2CCCCC2)cc1	i	i	i	-15	6*
Cc1ccccc1NC(=O)CSc1nnc(NC(=O)c2ccco2)s1	i	i	i	-13	i
COc1ccccc1OCCCn1c(=O)oc2ccc(C)cc21	i	i	i	-11	i
CC(NC(=O)C1CCC(C)(C(=O)O)C1(C)C)c1ccccc1 (stereo not drawn)	i	i	i	-3	i
O=C(Nc1nc2n(n1)C(c1ccc(Cl)cc1)CC(c1ccc(Cl)cc1)N2)c1ccco1 (stereo not drawn)	i	-7.7*	.	-10	i
